The results in this text go back to ChEMBL document CHEMBL1144952 (J Med Chem, 2003).

Assay [1] relates to Mus musculus. Briefly: Effective dose of compound against inhibition of LPS stimulated TNF-alpha release when administered intravenously in mice. The class given is functional. As to conditions: iv. The gist of the method:
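Female BALB/c mice, 6–8 weeks old. Compound in 10% propylene glycol/PBS was co-injected iv with LPS (E. coli O111:B4, 10 μg/mL in the dosing solution, 0.1 mL per mouse). Serum was taken 60 min later and TNF-α measured by ELISA; 8 mice per group, mean ± SD.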

Assay [2] has as its system Mus musculus. Nature of the assay: Percentage reduction of serum TNF-alpha when dose of 50 mg/kg was administered orally in mice. The class given is functional. The conditions noted are these: route oral. The method in brief: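 Female BALB/c mice, 6–8 weeks old, given compound by gavage in 50% propylene glycol/water 10 min before iv LPS (0.1 mL of 10 μg/mL in PBS). Serum TNF-α was measured by ELISA 60 min after LPS; 8 mice per group, mean ± SD.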

Assay [3] in a line: In vitro inhibitory concentration of compound against TNF-alpha release in human peripheral blood mononuclear cells was determined. The class given is functional. The method in brief:
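PBMCs isolated by ficoll from healthy donor blood and plated at 1 × 10^6 cells/mL in RPMI with 10% FBS. Compounds were added for 30 min before stimulation with LPS (25 ng/mL final). After 6 h at 37 °C, supernatant TNF-α was measured by ELISA.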

The target of the next assay is Cannabinoid receptor 1 (Homo sapiens, UniProt P21554). Nature of the assay: Binding affinity of compound against human cannabinoid receptor 1 in chinese hamster ovary cells by using radioligand CP-55940. The class given is cell-based, CHO. The method in brief:
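CHO-K1 membranes expressing human CB1; CP55,940 used as radiolabelled tracer (routinely 10 nM). Bound label collected by filtration and measured by scintillation counting.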

The target of assay [4] is T1, Cannabinoid receptor 2 (Homo sapiens, UniProt P34972). Nature of the assay: Binding affinity against human cannabinoid receptor 2 in chinese hamster ovary cells using WIN-55212-2 mesylate[57-3H]. The format is cell-based, CHO.
In assay [5] the target is T1, Cannabinoid receptor 2. Briefly: Percent Inhibition of binding at 100 nM against human cannabinoid receptor 2 in chinese hamster ovary cells by using a radioligand WIN-55212-2 mesylate[57-3H]. The class given is cell-based. As to conditions: CHO.
The target of assay [6] is T1, Cannabinoid receptor 2. Nature of the assay: Percent Inhibition of binding at […] against human cannabinoid receptor 2 in chinese hamster ovary cells by using a radioligand WIN-55212-2 mesylate[57-3H]. The format is cell-based. As to conditions: CHO.

Broadly, the ED50 is the midpoint of the dose-response relation. By IC50 is commonly meant the midpoint of a concentration-inhibition curve. The Ki is a measure of affinity in units of concentration, obtained from inhibition or displacement. A low value points to higher affinity. The term inhibition denotes the percentage by which the read-out fell short of the control.

Cannabinoid receptor 1, sequence (P21554 whole entry): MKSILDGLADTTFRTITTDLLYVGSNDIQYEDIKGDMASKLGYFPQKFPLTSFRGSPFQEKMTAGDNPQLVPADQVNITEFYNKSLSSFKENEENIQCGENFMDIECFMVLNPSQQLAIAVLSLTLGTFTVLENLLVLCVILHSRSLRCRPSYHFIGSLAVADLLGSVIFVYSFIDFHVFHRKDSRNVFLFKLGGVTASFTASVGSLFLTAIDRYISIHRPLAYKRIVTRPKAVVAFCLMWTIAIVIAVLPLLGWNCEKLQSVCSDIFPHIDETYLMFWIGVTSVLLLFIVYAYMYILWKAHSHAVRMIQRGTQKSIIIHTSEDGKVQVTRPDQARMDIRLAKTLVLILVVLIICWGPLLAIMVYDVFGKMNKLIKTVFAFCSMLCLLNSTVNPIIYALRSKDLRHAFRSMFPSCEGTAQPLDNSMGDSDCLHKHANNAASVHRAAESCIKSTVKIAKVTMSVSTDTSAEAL
T1 sequence (P34972 whole entry): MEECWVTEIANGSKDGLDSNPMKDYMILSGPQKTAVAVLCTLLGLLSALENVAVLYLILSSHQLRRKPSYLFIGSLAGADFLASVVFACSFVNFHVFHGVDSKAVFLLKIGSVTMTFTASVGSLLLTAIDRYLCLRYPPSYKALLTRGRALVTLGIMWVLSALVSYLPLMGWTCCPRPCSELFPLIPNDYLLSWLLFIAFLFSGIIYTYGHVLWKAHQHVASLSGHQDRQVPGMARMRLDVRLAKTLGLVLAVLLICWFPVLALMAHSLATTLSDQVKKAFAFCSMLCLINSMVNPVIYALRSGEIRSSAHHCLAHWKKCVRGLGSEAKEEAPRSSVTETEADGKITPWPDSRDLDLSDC

As for `COc1cccc2c3c(=O)n([C@@H]4C(C)(C)[C@@H]5CC[C@@]4(C)C5)ccc3n(CCN3CCOCC3)c12`, the ED50 with Mus musculus [1] was 2 mg/kg. The compound further had a Reduction in the assay on Mus musculus [2] of 61%. In addition, the midpoint of inhibition in assay [3], the IC50, lay at 8000 nM. Moreover, the results for the Ki on Cannabinoid receptor 1 and on Cannabinoid receptor 2 [4] were 16 nM and 1 nM, respectively.
Take `CCCc1c(C(=O)NC2C(C)(C)[C@@H]3CC[C@@]2(C)C3)c2cccc(OC)c2n1CCN1CCOCC1` (some centres not stated): the inhibition at Cannabinoid receptor 2 [5] amounted to 6%.
With `COc1cccc2c(C(=O)N(Cc3c(F)cccc3Cl)C(C)C)nn(CCN3CCOCC3)c12`, in assay [3], the IC50 was found to be 36000 nM. The compound also gave an inhibition constant (Ki) at Cannabinoid receptor 2 [4] of 69 nM.
`COc1cccc2c3c(=O)n(C(c4ccccc4)c4ccccn4)ccc3n(CCN3CCOCC3)c12` (configuration not stated) returned an inhibition on Cannabinoid receptor 2 [6] of 13%.
As to `COc1cccc2c(C(=O)NC3C(C)(C)[C@@H]4CC[C@@]3(C)C4)nn(CCN3CCOCC3)c12` (some centres not stated), the IC50 in assay [3] stood at 30000 nM. Besides, the results for the Ki at Cannabinoid receptor 1 and on Cannabinoid receptor 2 [4] were 24 nM and 2 nM, respectively.
On Cannabinoid receptor 2 [4], `CCc1c(C(=O)NC2C(C)(C)[C@@H]3CC[C@@]2(C)C3)c2cccc(OC)c2n1CCN1CCOCC1` (some centres not stated) yielded an inhibitory constant (Ki) of 110 nM.
Turning to `COc1cccc2c(C(=O)NC3C(C)(C)[C@@H]4CC[C@@]3(C)C4)cn(CCN3CCOCC3)c12` (some centres not stated), the IC50 in assay [3] was determined as 13000 nM. The Ki turned out to be 245 nM at Cannabinoid receptor 1 and 11 nM on Cannabinoid receptor 2 [4].
On to `COc1ccccc1Cn1ccc2c(c1=O)c1cccc(OC)c1n2CCN1CCOCC1`, for which, in assay [3], 7000 nM corresponded to half-maximal inhibition (IC50). Also, the Ki is 3700 nM on Cannabinoid receptor 1 and 67 nM on Cannabinoid receptor 2 [4].
In the same order, the values of `COc1cccc2c(C(=O)NC3C(C)(C)[C@@H]4CC[C@@]3(C)C4)c(C)n(CCN3CCOCC3)c12` (some centres not stated) are 33000 nM, 8 nM and 29 nM.
`COc1ccccc1CNC(=O)c1nn(CCN2CCOCC2)c2c(OC)cccc12` showed an IC50 in assay [3] of 43000 nM. Besides, the affinity on Cannabinoid receptor 2 [4], expressed as Ki, was 77 nM.
The compound `COc1cccc2c(C(=O)NC(c3ccccc3)c3ccccn3)nn(CCN3CCOCC3)c12` (configuration not stated) registered an IC50 in assay [3] of 20000 nM. Also, the figures for the Ki on Cannabinoid receptor 1 and on Cannabinoid receptor 2 [4] were 162 nM and 146 nM, respectively.
